Where two headings read alike, the source gives them in different places.
Experiments:
[1] = target: T1, human SERT (Homo sapiens, UniProt P31645); type: cell-based; conditions: for increase of rate of peak current recovery from 0 M to 140 mM intracellular Na+ / change of rate of peak current recovery with intracellular Na+ concentration: extracellular Na+ 140 mM; for peak current recovery rate (monoexponential fit): fixed intracellular Na+ 140 mM, K+-free, Fig. 1 G; for dependence of the recovery rates on extracellular Na+ concentration: intracellular Na+ 140 mM, extracellular Na+ 10-140 mM; for change of rate of peak current recovery with intracellular Na+ concentration: 0 to 140 mM intracellular Na+; for kslow of peak current recovery (biexponential fit): after 30 µM substrate, ±SEM
T1 sequence (P31645 whole entry, the tested form may be a part): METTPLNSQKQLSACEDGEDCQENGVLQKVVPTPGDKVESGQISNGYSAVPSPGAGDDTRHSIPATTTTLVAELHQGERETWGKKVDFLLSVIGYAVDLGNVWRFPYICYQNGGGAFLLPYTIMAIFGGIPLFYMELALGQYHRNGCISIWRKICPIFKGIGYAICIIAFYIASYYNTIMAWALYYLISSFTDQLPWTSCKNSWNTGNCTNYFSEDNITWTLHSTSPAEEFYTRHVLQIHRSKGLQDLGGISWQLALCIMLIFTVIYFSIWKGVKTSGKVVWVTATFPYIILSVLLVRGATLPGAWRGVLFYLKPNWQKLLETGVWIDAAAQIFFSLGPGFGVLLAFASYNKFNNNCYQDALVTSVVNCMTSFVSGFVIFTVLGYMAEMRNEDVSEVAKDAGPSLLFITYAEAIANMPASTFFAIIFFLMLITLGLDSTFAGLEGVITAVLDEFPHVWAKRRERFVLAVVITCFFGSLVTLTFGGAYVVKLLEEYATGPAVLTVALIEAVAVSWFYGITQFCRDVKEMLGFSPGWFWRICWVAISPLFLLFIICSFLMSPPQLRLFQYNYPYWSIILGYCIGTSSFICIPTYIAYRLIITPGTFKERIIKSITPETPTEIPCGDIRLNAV
Procedure, shortened: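 GFP-tagged human SERT, tetracycline-inducible, in HEK293 cells seeded at low density 24 h before. Whole-cell voltage clamp with superfused pH 7.4 HEPES buffer. Na+ varied, osmolarity kept by NMDG chloride; intracellular Na+ 0–140 mM at 140 mM external. After 30 µM substrate, 10 µM 5-HT-evoked peak recovery fitted to mono- or biexponential rise; rates ±95% CI, kslow ±SEM; n = 4–7.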

[2] = target: T1, human SERT; experiment: [3H]MPP+ release; type: cell-based; conditions: 3 µM releaser, 100 µM ouabain; for effect of monensin on efflux of [3H]MPP+: with vs without 10 µM monensin
Procedure, shortened: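 HEK293 cells with inducible GFP-tagged human SERT on poly-D-lysine coverslips (24 h) were preloaded with 0.1 µM [3H]MPP+ for 20 min at 37°C. Superfused with K+-free buffer containing 100 µM ouabain for 40 min, then 2-min fractions: three basal, four with 10 µM monensin or ethanol vehicle, five with 3 µM test compound, three with 1% SDS. Release given as percent [3H]MPP+ over time.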

Compound | increase of rate of peak current recovery from 0 M to 140 mM intracellular Na+ [1] [fold] | peak current recovery rate (monoexponential fit) [1] [s⁻¹] | dependence of the recovery rates on extracellular Na+ concentration [1] | change of rate of peak current recovery with intracellular Na+ concentration [1] | effect of monensin on efflux of [3H]MPP+ [2] | also measured
NCCc1c[nH]c2ccc(O)cc12 [5-HT, 5-hydroxy-tryptamine] | ~6.7 | 4.012 ± 0.211 | did not detect any dependence |  |  | 
CC(N)Cc1ccc2ccccc2c1 (centres unmarked) [PAL-287] |  |  |  | did not change with Na^+ concentration |  | 
CCN[C@@H](C)Cc1ccc2ccccc2c1 [PAL-1045] |  | 0.025 ± 0.001 |  | decreased fourfold | comparable in the absence and presence of monensin | dissociation rate from SERT ([1]; slow dissociation from the outward-facing conformation, high Na+): ~0.025 s⁻¹
CNC(C)Cc1ccc2ccccc2c1 (centres unmarked) [PAL-1046] |  |  |  | did not change with Na^+ concentration |  | 
CC(N)Cc1ccc(Cl)cc1 (centres unmarked) [p-chloroamphetamine, para-chloroamphetamine] | ~10 |  | did not detect any dependence |  | significantly larger efflux | release of [3H]MPP+ ([2]; no monensin): substantially larger release of [^3H]MPP^+ than PAL-1045; kslow of peak current recovery (biexponential fit) ([1]; 10 mM Na+e, 140 mM intracellular Na+): 0.35 ± 0.23 s⁻¹; kslow of peak current recovery (biexponential fit) ([1]; 70 mM Na+e, 140 mM intracellular Na+): 0.10 ± 0.12 s⁻¹; kslow of peak current recovery (biexponential fit) ([1]; 70 mM Na+i, 140 mM extracellular Na+): 0.50 ± 0.11 s⁻¹; kslow of peak current recovery (biexponential fit) ([1]; 140 mM Na+e, 140 mM intracellular Na+): 0.49 ± 0.15 s⁻¹

Source: publication PMC5839721 (The Journal of General Physiology, 2018)
